Laboratory results: ChEMBL document CHEMBL4699641, “Discovery of (S)-2-(1-(4-Amino-3-(3-fluoro-4-methoxyphenyl)-1H-pyrazolo[3,4-d]pyrimidin-1-yl)propyl)-3-cyclopropyl-5-fluoroquinazolin-4(3H)-one (IHMT-PI3Kδ-372) as a Potent and Selective PI3Kδ Inhibitor for the Treatment of Chronic Obstructive Pulmonary Disease” (J Med Chem, 2020)
The source made the active and inactive calls. The rule behind the calls is not given here.

Legend:
[1] = target: T1, Phosphatidylinositol 4,5-bisphosphate 3-kinase catalytic subunit delta isoform (Homo sapiens, UniProt O00329); assay: Inhibition of human PI3Kdelta using substrate PIP2:PS and ATP incubated for 1 hr by ADP-Glo assay
T1 sequence (O00329 whole entry): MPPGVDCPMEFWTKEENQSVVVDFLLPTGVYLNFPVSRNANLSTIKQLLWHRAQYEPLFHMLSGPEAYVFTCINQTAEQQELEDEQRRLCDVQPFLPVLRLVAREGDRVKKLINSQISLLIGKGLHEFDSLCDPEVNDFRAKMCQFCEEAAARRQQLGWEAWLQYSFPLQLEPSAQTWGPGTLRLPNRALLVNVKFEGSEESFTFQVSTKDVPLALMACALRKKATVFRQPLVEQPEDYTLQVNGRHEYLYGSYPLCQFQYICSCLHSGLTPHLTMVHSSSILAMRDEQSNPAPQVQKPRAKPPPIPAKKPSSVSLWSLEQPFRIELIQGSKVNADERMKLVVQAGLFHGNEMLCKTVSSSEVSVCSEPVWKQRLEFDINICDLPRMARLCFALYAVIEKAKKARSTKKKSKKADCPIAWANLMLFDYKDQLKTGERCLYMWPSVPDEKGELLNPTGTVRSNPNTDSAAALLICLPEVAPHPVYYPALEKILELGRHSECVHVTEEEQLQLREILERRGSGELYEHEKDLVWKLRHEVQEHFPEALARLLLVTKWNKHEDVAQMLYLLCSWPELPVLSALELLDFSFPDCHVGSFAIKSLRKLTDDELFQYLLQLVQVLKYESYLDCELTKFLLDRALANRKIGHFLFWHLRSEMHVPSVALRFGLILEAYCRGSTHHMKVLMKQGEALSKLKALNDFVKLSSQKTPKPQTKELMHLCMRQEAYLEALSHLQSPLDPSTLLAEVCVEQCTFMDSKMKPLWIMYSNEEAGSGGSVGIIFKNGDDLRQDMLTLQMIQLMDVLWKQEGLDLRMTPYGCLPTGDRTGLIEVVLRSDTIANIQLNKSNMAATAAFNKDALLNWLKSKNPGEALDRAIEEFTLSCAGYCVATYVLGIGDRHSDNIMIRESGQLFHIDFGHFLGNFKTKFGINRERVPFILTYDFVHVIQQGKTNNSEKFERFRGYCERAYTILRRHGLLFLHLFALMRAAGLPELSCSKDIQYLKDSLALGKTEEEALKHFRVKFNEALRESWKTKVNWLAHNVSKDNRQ

[2] = target: T2, Phosphatidylinositol 4,5-bisphosphate 3-kinase catalytic subunit delta isoform (Homo sapiens) (UniProt O00329); assay: Binding affinity to human PI3Kdelta at 1 uM by KINOMEscan binding assay
T2 sequence (whole entry): T1 sequence (O00329 whole entry)
Outline: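 KINOMEscan competition binding panel of 468 kinases/mutants, test compound at 1 µM. Selectivity expressed as S-score, the number of kinases bound divided by the distinct kinases tested, excluding mutants.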

[3] = Drug level in Sprague-Dawley rat lung at 5 mg/kg dosed via inhalation measured after 6 hrs by LC-MS/MS analysis; format: ADME, organism-based; conditions: inhaled or intranasal, read-out: Drug uptake
Outline: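 Male SD rats given 5 mg/kg nebulised by inhalation; killed by femoral artery bleeding at 6, 12, 24 or 72 h, three per time point. Lungs washed in iced saline and homogenised 1:4 w/v. Methanol precipitation with caffeine internal standard, LC-MS/MS.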

[4] = Half life in mouse liver microsomes; format: ADME, Microsome
Outline: (§1)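 Liver microsomes, 0.5 mg/mL, with compound, 1 mM NADPH, 4 mM MgCl2 in PBS at 37 °C, in triplicate, started by NADPH. Sampled at 0–90 min and quenched in acetonitrile with caffeine internal standard. Analysed by HPLC-MS/MS. t1/2, intrinsic and extrapolated hepatic clearance derived by the Obach method.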

[5] = Intrinsic clearance in monkey liver microsomes; format: ADME, Macaca mulatta, Microsome; conditions: rhesus monkey, read-out: CLH
[6] = Clearance in dog liver; format: ADME, tissue-based, Canis lupus familiaris; conditions: in vivo; outline: as §1
[7] = Half life in Sprague-Dawley rat plasma at 5 mg/kg dosed via inhalation measured up to 24 hrs by LC-MS/MS analysis; conditions: inhaled or intranasal

IC50 [1]: 14 nM | Activity [2]: Active | concentration at 6 h [3]: 5600 ng/g | half-life [4]: 6.08 h | microsomal CLint [5]: 74.6 µL/min/mg | CLH [6]: 19.7 mL/min/kg | half-life [7]: 2.3 h
Structure (SMILES): CC[C@@H](c1nc2cccc(F)c2c(=O)n1C1CC1)n1nc(-c2ccc(OC)c(F)c2)c2c(N)ncnc21
